Lipid droplet = hepatic lipid droplet formation modulation; AML12 mouse hepatocytes, oleate lipid droplets, BODIPY imaging; inhibition, % at 6.5 µM; 0.4% of 240,000 active; AID 1656;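 active means lipid droplet intensity inhibited by at least 50%, with more than 500 cells counted; inconclusive means wells with under 300 cells, treated as cytotoxic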
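Assay system: AML12 hepatocytes (mouse); Probe or stimulus: oleic acid at 100 µM to induce lipid droplet formation; Dosing: compound at 6.5 µM only; Schedule: compound with oleate, overnight; Detection: fluorescence imaging, 20x objective, two fields per well; Measure: % inhibition of lipid droplet signal.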
Jurkat NFkB inh = inhibitors of the PMA/ionomycin-induced NF-kB reporter in Jurkat cells; PMA/ionomycin-induced NF-kB luciferase reporter, luminescence; inhibition, % at 4 µM; AID 435003; 0.53% of 330,000 active; in the data active means inhibition above about 50%
APP transl inh = APP translation inhibition; 0.82% of 190,000 active; AID 1285; SH-SY5Y APP 5'UTR-luciferase reporter, luminescence; inhibition, % at 2 µM;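 active means inhibition above a set limit, derived from the sample mean plus 3 SD, cut at about 45% in these data; inconclusive means one replicate passes the limit while the other fails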
aSyn UTR inh = MLPCN primary screen, SNCA 5' untranslated region; alpha-synuclein 5'UTR reporter, inhibitor activity; AID 1813; inhibition, % (tested at 7.5 µM); 0.82% of 300,000 active; in the data active means inhibition above about 60%; inconclusive means no clear call, values can overlap the other calls;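 further: H4 neuroglioblastoma cells stably carrying SNCA 5'UTR luciferase fusion; 0% = DMSO wells and 100% = positive control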
697 NFkB inh = lowers PMA/ionomycin-induced NF-kB signal in 697 B cells; 697 B-cell NF-kB luciferase reporter, 16 h; AID 435022; inhibition, % at 4 µM; 0.33% of 330,000 active; in the data active means inhibition above about 35%
TAG inh = triacylglycerol accumulation inhibition | 0.66% of 230,000 active | inhibition, % at 12.5 µM | H9c2 cells, Nile Red lipid (TAG) fluorescence; cells loaded with 200 µM oleic acid;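 active means pattern-corrected inhibition of lipid staining of at least 50% with the nuclear-stain viability signal not falling by more than 50%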;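 further: 0% = DMSO wells and 100% = triacsin C control wells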
Jurkat NFkB conf = lowers PMA/ionomycin-induced NF-kB signal in Jurkat cells; Jurkat NF-kB luciferase, 16 h; shares compounds with Jurkat NFkB inh; inhibition, % at 4 µM; AID 435020; 27% of 2,700 active;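 active means inhibition reaching about 45% at 4 µM in either replicate, limit read from the data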;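 further: plate controls were PMA/ionomycin stimulated DMSO wells for no effect and unstimulated DMSO wells for full effect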
Active calls of the source: *; ? = inconclusive; . = no result shown. Sampled rows, rich in hits. Any-hit rate of the full collection: about 1.9%.

SMILES	Lipid droplet	Jurkat NFkB inh	APP transl inh	aSyn UTR inh	697 NFkB inh	TAG inh	Jurkat NFkB conf
CCc1ccc(NC(=O)Cn2nnc(C(=O)NCc3cccs3)c2N)cc1	6	5	-16	1	9	2	.
COc1ccc(C2=NOC(C(=O)NCc3ccccc3)C2)cc1 (stereo unspecified)	.	64*	30	-16	-92	.	14
CC1=C(C#N)C(c2cn(-c3ccccc3)nc2-c2cccs2)C(C#N)=C(C)N1	.	53*	-11	-13	-30	.	-8
CC(=O)c1ccc(NC(=O)Nc2ccc3c(c2)N(C)C(=O)CS3)cc1	16	-10	.	-17	10	6	.
C/C=C(\C)C(=O)OC1CC(C)(C)C[C@H]2C3=CC[C@@H]4[C@@]5(C)CCC(O[C@@H]6O[C@@H](C(=O)O)[C@@H](O)C(O[C@@H]7OC[C@H](O)[C@@H](O)[C@@H]7O[C@@H]7OC(CO)C(O)[C@@H](O)[C@@H]7O)C6O[C@@H]6OC(CO)C(O)C(O)C6O)[C@@](C)(CO)[C@@H]5CC[C@]4(C)[C@]3(C)CC(O)[C@@]12CO (stereo partly specified)	.	11	.	.	12	11	.
CCn1cc(C(=O)NC2CCCc3c2cnn3-c2cccc(C)c2C)cn1 (stereo unspecified)	-21	74*	.	-16	-26	-9	66*
Cc1ccc(C(=O)Nc2ccc3c(c2)nc2n3CCSC2)cc1	.	-171	-169	-67	-111	.	-71
O=C(CN1C(=O)c2ccccc2S1(=O)=O)c1ccccc1	7	-2	3	.	15	8	.
Cc1ccc(NS(=O)(=O)c2ccc(-c3cnc(C4CC4)o3)cc2)c(C)c1	?	54*	.	77*	-28	.	61*
Cc1ccc(C(=O)Nc2cc3c(oc2=O)CCCC3=O)cc1	.	-36	-79	-65	-29	-16	.
COc1ccc(-c2ccc3oc(-c4ccc(OC)cc4)c(C#CCO)c3c2)cc1	.	73*	.	-23	-39	-36	57*
Cc1nc2ccccc2c2c1CC(C(C)(Cl)Br)O2 (stereo unspecified)	-19	56*	.	2	-45	-22	56*
COc1c(/C=N/Nc2ccc([N+](=O)[O-])cc2[N+](=O)[O-])c(C)nn1-c1ccccc1	.	0	7	7	4	25	.
CC[n+]1c(/C=C/c2ccc(OC)c(OC)c2)ccc2ccccc21	3	-153	.	-117	-150	-4	-88
Cc1cccc(-c2cnc(C(O)c3ccc(Cl)cc3C)[nH]2)c1 (stereo unspecified)	.	.	.	.	.	-12	.
CCOC(=O)N1CCN(c2c(NCc3ccc(F)cc3)c(=O)c2=O)CC1	8	61*	.	-16	-9	44	23
O=C(NC(=S)Nc1cccc(O)c1)C1CCCCC1	.	-20	.	.	-4	-1	.
COc1ccc(NS(=O)(=O)c2ccc(-c3cnc(C4CC4)o3)cc2)cc1OC	-7	57*	.	41	17	.	68*
COc1ccccc1N1CCN(C(=O)c2oc3ccc(Br)cc3c2C)CC1	-27	66*	24	23	-25	.	6
COc1ccc(N2CCN(C(=O)Cn3ncc4c([nH]c5ccccc54)c3=O)CC2)cc1	-9	-1	.	-3	11	.	.
CCc1cc2c(=O)nc3n(c2s1)Cc1ccccc1/C3=C(/O)c1cccc([N+](=O)[O-])c1	8	69*	2	-19	-108	.	51*
CCN1CCN(C(=O)c2sc3nc(C)nc(N4CCC(C)CC4)c3c2C)CC1	10	-9	-14	.	-10	1	.
C/C(=N\NC(=O)c1ccc(OC2OCCOC2Oc2ccc(C(=O)N/N=C(\C)c3ccncc3)cc2)cc1)c1ccncc1 (stereo unspecified)	0	52*	.	30	-47	24	8
COc1ccccc1NC(=O)Cn1nnc(C(=O)NCc2cccs2)c1N	-145	53*	.	86*	-13	.	63*
CNC[C@@H](Cc1ccccc1)NC[C@@H](CC1CCCCC1)NCCCc1ccccc1	-4	91*	.	125*	22	127	24
CC(C)(C)c1ccc(C(=O)Nc2cccnc2)cc1	.	-127	.	-91	7	.	.
Cc1ccc(-c2nc3ccccc3c(C(=O)NCc3cccs3)c2C)cc1	-23	5	9	-11	25	-4	.
COc1ccc(C(=O)N2CCN(c3ccc([N+](=O)[O-])c(NCCc4ccc(OC)c(OC)c4)c3)CC2)cc1	-40	73*	18	16	15	.	75*
